Read-outs that look alike come from different tables or passages of the source.
Tests used:
[1] = format: in vivo, human
How it was run: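 Adults with advanced solid tumours (ECOG 0–1; TP53 wild-type or unknown) received oral test compound on day 1 of 21-day cycles or days 1 and 8 of 28-day cycles, until progression or unacceptable toxicity. Antiemetic prophylaxis followed guidelines. AE incidence and severity were graded per NCI CTCAE v5.0 and summarised descriptively.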

[2] = Pharmacokinetic analysis of blood samples after oral brigimadlin; format: in vivo, human; conditions: for AUC(0-inf) / Cmax: oral
How it was run: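 Oral test compound given to patients with advanced solid tumours, on day 1 of 21-day cycles or days 1 and 8 of 28-day cycles. Cycle 1 blood taken 5 min pre-dose, 1–8 h post-dose on day 1, then once on days 2, 3, 4, 5 and 8. Later cycles: pre-dose and 6 h, day 2, plus days 3 and 8 in cycle 2. Cmax and AUC by noncompartmental analysis.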

Cc1c(C(=O)O)ccc2c3n(nc12)[C@@H]1[C@H](C3)N(CC2CC2)[C@@]2(C(=O)Nc3cc(Cl)ccc32)[C@H]1c1cccc(Cl)c1F [brigimadlin]
TRAE Increased aspartate aminotransferase, All grades ([1]; D1D8q4w (n = 25)): 1 (4.0) n (%) | TRAE Increased aspartate aminotransferase, Grade ≥3 ([1]; D1D8q4w (n = 25)): 0 n (%) | TRAE Nausea, All grades ([1]; D1D8q4w (n = 25)): 19 (76.0) n (%) | TRAE Nausea, Grade ≥3 ([1]; D1D8q4w (n = 25)): 0 n (%) | TRAE Neutropenia, All grades ([1]; D1D8q4w (n = 25)): 6 (24.0) n (%) | TRAE Neutropenia, Grade ≥3 ([1]; D1D8q4w (n = 25)): 5 (20.0) n (%) | TRAE Thrombocytopenia, Grade ≥3 ([1]; D1D8q4w (n = 25)): 5 (20.0) n (%) | TRAE Vomiting, All grades ([1]; D1D8q4w (n = 25)): 15 (60.0) n (%) | TRAE Vomiting, Grade ≥3 ([1]; D1D8q4w (n = 25)): 1 (4.0) n (%) | patients with nausea leading to dose reduction ([1]; D1q3w): three | patients with thrombocytopenia leading to dose reduction ([1]; D1q3w): four | serious AE neutropenia ([1]; D1q3w): three | serious AE thrombocytopenia ([1]; D1q3w): three | Any AE ([1]; D1q3w (n = 29)): 29 (100.0) n (%) | Any AE (any cause) leading to study drug discontinuation ([1]; D1q3w (n = 29)): 2 (6.9) n (%) | Any AE (any cause) leading to study drug dose reduction ([1]; D1q3w (n = 29)): 11 (37.9) n (%) | Any TRAE ([1]; D1q3w (n = 29)): 27 (93.1) n (%) | Any grade ≥3 AE ([1]; D1q3w (n = 29)): 21 (72.4) n (%) | Any grade ≥3 TRAE ([1]; D1q3w (n = 29)): 17 (58.6) n (%) | Serious AEs (any cause) ([1]; D1q3w (n = 29)): 9 (31.0) n (%) | TRAE Alopecia, All grades ([1]; D1q3w (n = 29)): 6 (20.7) n (%) | TRAE Alopecia, Grade ≥3 ([1]; D1q3w (n = 29)): 0 n (%) | TRAE Anemia, All grades ([1]; D1q3w (n = 29)): 12 (41.4) n (%) | TRAE Anemia, Grade ≥3 ([1]; D1q3w (n = 29)): 3 (10.3) n (%) | TRAE Decreased appetite, All grades ([1]; D1q3w (n = 29)): 10 (34.5) n (%) | TRAE Decreased appetite, Grade ≥3 ([1]; D1q3w (n = 29)): 0 n (%) | TRAE Decreased lymphocyte count, All grades ([1]; D1q3w (n = 29)): 5 (17.2) n (%) | TRAE Decreased lymphocyte count, Grade ≥3 ([1]; D1q3w (n = 29)): 3 (10.3) n (%) | TRAE Decreased weight, All grades ([1]; D1q3w (n = 29)): 3 (10.3) n (%) | TRAE Decreased weight, Grade ≥3 ([1]; D1q3w (n = 29)): 0 n (%) | TRAE Decreased white blood cell count, All grades ([1]; D1q3w (n = 29)): 9 (31.0) n (%) | TRAE Decreased white blood cell count, Grade ≥3 ([1]; D1q3w (n = 29)): 5 (17.2) n (%) | TRAE Diarrhea, All grades ([1]; D1q3w (n = 29)): 8 (27.6) n (%) | TRAE Diarrhea, Grade ≥3 ([1]; D1q3w (n = 29)): 0 n (%) | TRAE Dysgeusia, All grades ([1]; D1q3w (n = 29)): 5 (17.2) n (%) | TRAE Dysgeusia, Grade ≥3 ([1]; D1q3w (n = 29)): 0 n (%) | TRAE Fatigue, All grades ([1]; D1q3w (n = 29)): 15 (51.7) n (%) | TRAE Fatigue, Grade ≥3 ([1]; D1q3w (n = 29)): 1 (3.4) n (%) | TRAE Gastroesophageal reflux disease, All grades ([1]; D1q3w (n = 29)): 2 (6.9) n (%) | TRAE Gastroesophageal reflux disease, Grade ≥3 ([1]; D1q3w (n = 29)): 0 n (%) | TRAE Increased alanine aminotransferase, All grades ([1]; D1q3w (n = 29)): 3 (10.3) n (%) | TRAE Increased alanine aminotransferase, Grade ≥3 ([1]; D1q3w (n = 29)): 0 n (%) | TRAE Increased aspartate aminotransferase, All grades ([1]; D1q3w (n = 29)): 4 (13.8) n (%) | TRAE Increased aspartate aminotransferase, Grade ≥3 ([1]; D1q3w (n = 29)): 0 n (%) | TRAE Nausea, All grades ([1]; D1q3w (n = 29)): 21 (72.4) n (%) | TRAE Nausea, Grade ≥3 ([1]; D1q3w (n = 29)): 4 (13.8) n (%) | TRAE Neutropenia, Grade ≥3 ([1]; D1q3w (n = 29)): 8 (27.6) n (%) | TRAE Thrombocytopenia, All grades ([1]; D1q3w (n = 29)): 15 (51.7) n (%) | TRAE Thrombocytopenia, Grade ≥3 ([1]; D1q3w (n = 29)): 9 (31.0) n (%) | TRAE Vomiting, All grades ([1]; D1q3w (n = 29)): 13 (44.8) n (%) | TRAE Vomiting, Grade ≥3 ([1]; D1q3w (n = 29)): 0 n (%) | TRAE neutropenia grade 3 ([1]; all 54 patients): 9.3% | TRAE neutropenia grade 4 ([1]; all 54 patients): 14.8% | TRAE thrombocytopenia grade 3 ([1]; all 54 patients): 13.0% | TRAE thrombocytopenia grade 4 ([1]; all 54 patients): 13.0% | grade ≥3 TRAE neutropenia ([1]; all 54 patients): 24.1% | grade ≥3 TRAE thrombocytopenia ([1]; all 54 patients): 25.9% | patients with a grade ≥3 AE ([1]; all 54 patients): 61.1% | patients with a serious AE ([1]; all 54 patients): 33.3% | patients with grade ≥3 TRAEs ([1]; all 54 patients): 46.3% | patients with investigator-reported TRAEs ([1]; all 54 patients): 92.6% | TRAE nausea ([1]; all 54 patients, all grades): 74.1% | TRAE vomiting ([1]; all 54 patients, all grades): 51.9% | treatment discontinuation due to a hematologic TRAE ([1]; both treatment arms): no patient discontinued treatment with brigimadlin due to a hematologic TRAE | dose linearity of plasma exposure (Cmax and AUC0-inf) ([2]; after the first dose, both arms, dose range 5 to 80 mg): no significant deviation from linearity | dose linearity of plasma exposure (Cmax and AUC0-inf) ([2]; dose range 10 to 60 mg): no significant deviation from linearity | AUC(0-inf) ([2]; human, plasma, 60 mg): 121 µM·h | Cmax ([2]; human, plasma, 60 mg): 2.48 µM | AUC(0-inf) ([2]; human, plasma, 80 mg): 339 µM·h | Cmax ([2]; human, plasma, 80 mg): 4.8 µM | half-life ([2]; human, plasma, po, half-life, patients, as summarised in Discussion): 30 to 60 h

Reference: paper PMC10401071 (Cancer Discovery, 2023)
